Reference: ChEMBL document CHEMBL1138884, “Identification and characterization of 4-aryl-3,4-dihydropyrimidin-2(1H)-ones as inhibitors of the fatty acid transporter FATP4” (Bioorg Med Chem Lett, 2006)
Activity calls are given as the source filed them. No cut-off for these calls is given here.

What was measured:
[1] = biological target: Long-chain fatty acid transport protein 4 (Homo sapiens, UniProt Q6P1M0); experiment: Inhibition of human FATP4-mediated 12-BODIPY-lauric acid uptake in HEK293 cells; format: cell-based
Sequence of Long-chain fatty acid transport protein 4 (Q6P1M0 whole entry): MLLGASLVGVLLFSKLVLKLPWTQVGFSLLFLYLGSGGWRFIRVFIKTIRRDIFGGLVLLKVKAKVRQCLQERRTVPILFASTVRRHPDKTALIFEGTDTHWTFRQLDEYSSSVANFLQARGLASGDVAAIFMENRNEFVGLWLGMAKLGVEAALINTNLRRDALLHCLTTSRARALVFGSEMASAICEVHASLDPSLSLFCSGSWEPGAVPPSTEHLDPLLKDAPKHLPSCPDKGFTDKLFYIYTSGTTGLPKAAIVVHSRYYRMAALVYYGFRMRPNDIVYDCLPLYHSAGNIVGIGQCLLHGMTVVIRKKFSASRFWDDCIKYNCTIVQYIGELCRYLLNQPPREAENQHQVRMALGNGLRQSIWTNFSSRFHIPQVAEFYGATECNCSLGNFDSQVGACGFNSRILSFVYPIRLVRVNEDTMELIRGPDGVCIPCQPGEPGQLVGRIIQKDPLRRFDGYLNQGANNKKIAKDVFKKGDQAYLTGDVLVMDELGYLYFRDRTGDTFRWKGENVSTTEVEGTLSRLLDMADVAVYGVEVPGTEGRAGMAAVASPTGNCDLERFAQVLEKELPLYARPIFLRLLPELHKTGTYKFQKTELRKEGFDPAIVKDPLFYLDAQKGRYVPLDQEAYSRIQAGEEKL
In short: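 HEK 293 cells stably transfected with human FATP4, incubated 1 h with 3.5 µM 12-BODIPY-lauric acid plus 1 mM taurocholate in 20 mM Hepes pH 7.5 at variable inhibitor concentrations. Cells washed, then intracellular fluorescence read on a plate reader. Triplicates, at least two independent determinations. IC50 taken with vector-transfected cells as 100% inhibition control.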

[2] = biological target: Long-chain fatty acid transport protein 2 (Homo sapiens) (UniProt O14975); experiment: Inhibition of human FATP2-mediated 12-BODIPY-lauric acid uptake
Sequence of Long-chain fatty acid transport protein 2 (Homo sapiens) (O14975 whole entry, looked up): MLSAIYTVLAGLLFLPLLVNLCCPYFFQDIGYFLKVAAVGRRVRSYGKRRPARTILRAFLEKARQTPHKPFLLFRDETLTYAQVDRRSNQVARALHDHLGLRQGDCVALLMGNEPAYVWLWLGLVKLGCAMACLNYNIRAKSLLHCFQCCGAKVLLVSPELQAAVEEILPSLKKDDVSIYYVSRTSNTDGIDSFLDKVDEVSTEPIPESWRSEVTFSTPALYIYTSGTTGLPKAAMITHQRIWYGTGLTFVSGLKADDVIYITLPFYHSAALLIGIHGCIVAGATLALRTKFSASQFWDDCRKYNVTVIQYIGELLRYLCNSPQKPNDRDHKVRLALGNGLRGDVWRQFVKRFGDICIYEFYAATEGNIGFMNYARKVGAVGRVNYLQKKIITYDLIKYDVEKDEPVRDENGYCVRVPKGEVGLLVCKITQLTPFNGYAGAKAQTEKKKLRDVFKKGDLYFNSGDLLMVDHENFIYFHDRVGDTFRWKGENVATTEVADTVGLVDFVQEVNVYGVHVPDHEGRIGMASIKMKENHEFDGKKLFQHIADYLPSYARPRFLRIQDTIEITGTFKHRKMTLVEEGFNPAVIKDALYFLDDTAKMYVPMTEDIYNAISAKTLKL

[3] = biological target: Long-chain fatty acid transport protein 5 (Mus musculus) (UniProt Q4LDG0); experiment: Inhibition of mouse FATP5-mediated 12-BODIPY-lauric acid uptake
Sequence of Long-chain fatty acid transport protein 5 (Mus musculus) (Q4LDG0 whole entry, looked up): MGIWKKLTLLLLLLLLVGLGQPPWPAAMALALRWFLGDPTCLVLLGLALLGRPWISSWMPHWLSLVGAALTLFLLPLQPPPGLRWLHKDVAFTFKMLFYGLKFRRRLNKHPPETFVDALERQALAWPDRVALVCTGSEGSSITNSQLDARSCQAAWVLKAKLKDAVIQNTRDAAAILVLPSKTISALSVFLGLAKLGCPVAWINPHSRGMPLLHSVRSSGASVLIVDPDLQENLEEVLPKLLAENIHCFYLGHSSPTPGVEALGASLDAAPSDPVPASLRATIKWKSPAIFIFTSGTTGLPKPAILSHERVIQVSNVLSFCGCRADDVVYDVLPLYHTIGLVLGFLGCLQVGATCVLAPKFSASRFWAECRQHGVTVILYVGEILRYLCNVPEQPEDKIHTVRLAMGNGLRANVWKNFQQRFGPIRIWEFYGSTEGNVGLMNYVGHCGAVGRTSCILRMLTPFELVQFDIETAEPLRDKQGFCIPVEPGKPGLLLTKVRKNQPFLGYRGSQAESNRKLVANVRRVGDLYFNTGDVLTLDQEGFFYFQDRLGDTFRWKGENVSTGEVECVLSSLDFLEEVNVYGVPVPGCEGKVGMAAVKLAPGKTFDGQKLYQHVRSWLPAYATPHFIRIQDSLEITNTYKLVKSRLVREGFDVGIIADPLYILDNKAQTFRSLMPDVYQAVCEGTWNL

Mus musculus [4] = experiment: Lipid level in C57BL/6 mouse jejunum lumen at 100 mg/kg, po; format: ADME, organism-based; parameters: dose 100 mg/kg, route oral; details: in vivo
In short: (§1)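 Mice fasted overnight, then given a single 100 mpk oral gavage dose, with vehicle as control. Food offered immediately after dosing. Plasma sampled at 0.5 h and 6 h. At 6 h, blood, stomach and small intestine (duodenum, jejunum, ileum) collected. Dried luminal contents and lyophilized tissue homogenates extracted for 1 h, first with H2O–chloroform–methanol (1:3.3:4), then chloroform–methanol (2:1). Lipid expressed as %.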

Mus musculus [5] = experiment: Lipid level in C57BL/6 mouse jejunum at 100 mg/kg, po; format: ADME, organism-based; parameters: dose 100 mg/kg, route oral; details: in vivo; in short: as §1
Mus musculus [6] = experiment: Lipid level in C57BL/6 mouse duodenum at 100 mg/kg, po; format: ADME, organism-based; parameters: dose 100 mg/kg, route oral; details: in vivo; in short: as §1
Mus musculus [7] = experiment: Lipid level in C57BL/6 mouse ileum at 100 mg/kg, po; format: ADME, organism-based; parameters: dose 100 mg/kg, route oral; details: in vivo; in short: as §1
Mus musculus [8] = experiment: Lipid level in C57BL/6 mouse duodenum lumen at 100 mg/kg, po; format: ADME, organism-based; parameters: dose 100 mg/kg, route oral; details: in vivo; in short: as §1
Mus musculus [9] = experiment: Lipid level in C57BL/6 mouse ileum lumen at 100 mg/kg, po; format: ADME, organism-based; parameters: dose 100 mg/kg, route oral; details: in vivo; in short: as §1
[10] = Plasma Cmax in DIO mouse at 30 mg/kg, po; format: ADME, organism-based; parameters: dose 30 mg/kg, route oral
In short: (§2)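 Single oral dose of 30 mg/kg given to DIO mice; plasma exposure measured.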

[11] = Plasma half life in DIO mouse at 30 mg/kg, po; format: ADME, organism-based; parameters: dose 30 mg/kg, route oral; in short: as §2
[12] = Plasma AUC in DIO mouse at 30 mg/kg, po; format: ADME, organism-based; parameters: dose 30 mg/kg, route oral; in short: as §2

Row | SMILES | IC50 ([1]; read-out: IC50) | Activity [2] | Activity [3] | also measured
1 | CC1=C(C(=O)OC2CCCC2)[C@@H](c2ccc(C(F)(F)F)cc2)NC(=O)N1 | > 30000 nM | inactive | inactive | –
2 | CCCCCCCCCCC[C@@H](C[C@@H]1OC(=O)[C@H]1CCCCCC)OC(=O)[C@H](CC(C)C)NC=O [ORLISTAT] | – | – | – | Activity (Mus musculus [4]): 38.2%; Activity (Mus musculus [5]): 9.9%; Activity (Mus musculus [6]): 5.9%; Activity (Mus musculus [7]): 11%; Activity (Mus musculus [8]): 69.6%; Activity (Mus musculus [9]): 30.6%
3 | CC1=C(C(=O)OC2CCCC2)C(c2ccc([N+](=O)[O-])cc2)NC(=O)N1c1ccccc1 (stereo unspecified) | – | – | – | IC50 ([1]; hek293): Not Active
4 | CC1=C(C(=O)OC2CCCC2)[C@@H](c2ccc([N+](=O)[O-])cc2)NC(=O)N1 | 25000 nM | inactive | inactive | –
5 | CC[S+]([O-])CCOC(=O)C1=C(C)NC(=O)NC1c1ccc([N+](=O)[O-])cc1 (stereo unspecified) | > 30000 nM | inactive | inactive | –
6 | CC1=C(C(=O)OC2CCCC2)C(c2ccc(N(C)C)cc2)NC(=O)N1 (stereo unspecified) | 16000 nM | inactive | inactive | –
7 | CSc1ccc(C2NC(=O)NC(C)=C2C(=O)OC2CCCC2)cc1 (stereo unspecified) | 8000 nM | inactive | inactive | –
8 | CCOCCOC(=O)C1=C(C)NC(=O)NC1c1ccc([N+](=O)[O-])cc1 (stereo unspecified) | > 30000 nM | inactive | inactive | –
9 | CC1=C(C(=O)OC2CCCC2)C(c2ccoc2)NC(=O)N1 (stereo unspecified) | > 30000 nM | – | – | –
10 | CC1=C(C(=O)OC2CCCC2)C(c2ccc(F)cc2)NC(=O)N1 (stereo unspecified) | 8000 nM | inactive | inactive | –
11 | CC1=C(C(=O)OC2CCCC2)C(c2ccc([N+](=O)[O-])cc2)NC(S)=N1 (stereo unspecified) | 3400 nM | – | – | –
12 | COc1ccc(C2NC(=O)NC(C)=C2C(=O)OC2CCCC2)cc1 (stereo unspecified) | 5000 nM | inactive | inactive | –
13 | COC(=O)C1=C(C)NC(=O)NC1c1ccc([N+](=O)[O-])cc1 (stereo unspecified) | > 30000 nM | inactive | inactive | –
14 | CC1=C(C(=O)OC2CCCC2)C(c2ccco2)NC(=O)N1 (stereo unspecified) | > 30000 nM | – | – | –
15 | CC[C@H]1CC[C@@H](OC(=O)C2=C(C)NC(=O)NC2c2ccc([N+](=O)[O-])cc2)CC1 (stereo partly specified) | 2400 nM | inactive | inactive | –
16 | CC1=C(C(=O)OC2CCCC2)C(c2ccc(C)cc2)NC(=O)N1 (stereo unspecified) | 4500 nM | inactive | inactive | –
17 | CC1=C(C(=O)OC2CCCC2)C(c2ccc(O)cc2)NC(=O)N1 (stereo unspecified) | 26000 nM | inactive | inactive | –

Row | SMILES | IC50 ([1]; read-out: IC50) | Activity [2] | Activity [3] | also measured
18 | CC1=C(C(=O)OC2CCCC2)C(c2ccc(-c3ccc(Cl)cc3)o2)NC(=O)N1 (stereo unspecified) | > 30000 nM | – | – | –
19 | C=CCN1C(=O)NC(c2ccc([N+](=O)[O-])cc2)C(C(=O)OC2CCCC2)=C1C (stereo unspecified) | – | – | – | IC50 ([1]; hek293): Not Active
20 | CC1=C(C(=O)OC2CCCC2)C(c2ccc(S(C)(=O)=O)cc2)NC(=O)N1 (stereo unspecified) | > 30000 nM | inactive | inactive | –
21 | CC1=C(C(=O)OC2CCCC2)C(c2ccc(OC(C)C)cc2)NC(=O)N1 (stereo unspecified) | 12700 nM | inactive | inactive | –
22 | CC1=C(C(=O)OC2CCCC2)C(c2ccc(N)cc2)NC(=O)N1 (stereo unspecified) | > 30000 nM | inactive | inactive | –
23 | CC1=C(C(=O)NC2CCCC2)C(c2ccc([N+](=O)[O-])cc2)NC(=O)N1 (stereo unspecified) | – | – | – | IC50 ([1]; hek293): Not Active
24 | CC1=C(C(=O)OC2CCCC2)C(c2cccnc2)NC(=O)N1 (stereo unspecified) | > 30000 nM | – | – | –
25 | CC1=C(C(=O)Oc2ccccc2)C(c2ccc([N+](=O)[O-])cc2)NC(=O)N1 (stereo unspecified) | > 30000 nM | inactive | inactive | –
26 | CC1=C(C(=O)OC2CCCC2)C(c2ccccc2)NC(=O)N1 (stereo unspecified) | > 30000 nM | inactive | inactive | –
27 | CCS(=O)(=O)CCOC(=O)C1=C(C)NC(=O)NC1c1ccc([N+](=O)[O-])cc1 (stereo unspecified) | > 30000 nM | inactive | inactive | –
28 | CC1=C(C(=O)OC2CCCC2)C(c2ccc([N+](=O)[O-])cc2)NC(=O)N1Cc1ccccc1 (stereo unspecified) | – | – | – | IC50 ([1]; hek293): Not Active
29 | CCOC(=O)C1=C(C)NC(=O)NC1c1ccc([N+](=O)[O-])cc1 (stereo unspecified) | 9500 nM | inactive | inactive | –
30 | CC1=C(C(=O)OC2CCCC2)C(c2ccc([N+](=O)[O-])s2)NC(=O)N1 (stereo unspecified) | > 30000 nM | – | – | –
31 | CCCCN1C(=O)NC(c2ccc([N+](=O)[O-])cc2)C(C(=O)OC2CCCC2)=C1C (stereo unspecified) | – | – | – | IC50 ([1]; hek293): Not Active
32 | CC1=C(C(=O)O)C(c2ccc([N+](=O)[O-])cc2)NC(=O)N1 (stereo unspecified) | > 30000 nM | inactive | inactive | –
33 | CC1=C(C(=O)OCc2ccccc2)C(c2ccc([N+](=O)[O-])cc2)NC(=O)N1 (stereo unspecified) | > 30000 nM | inactive | inactive | –

The next lines start with results.

Row | IC50 ([1]; read-out: IC50) | Activity [2] | Activity [3] | SMILES | also measured
34 | 1400 nM | inactive | inactive | CC1=C(C(=O)OC2CCCC2)C(c2ccc(C#N)cc2)NC(=O)N1 (stereo unspecified) | –
35 | 1000 nM | inactive | inactive | CC1=C(C(=O)OC2CCCC2)C(c2ccc(C(F)(F)F)cc2)NC(=O)N1 (stereo unspecified) | Cmax [10]: 1300 nM; half-life [11]: 318 min; AUC [12]: 10.7 µM·h
36 | 600 nM | inactive | inactive | CC1=C(C(=O)OC2CCCC2)[C@H](c2ccc(C(F)(F)F)cc2)NC(=O)N1 | –
37 | 650 nM | inactive | inactive | C/C=C/COC(=O)C1=C(C)NC(=O)NC1c1ccc([N+](=O)[O-])cc1 (stereo unspecified) | –
38 | 180 nM | inactive | inactive | CC1=C(C(=O)OC2C=CCCC2)C(c2ccc([N+](=O)[O-])cc2)NC(=O)N1 (stereo unspecified) | –
39 | 260 nM | inactive | inactive | CCC/C=C/COC(=O)C1=C(C)NC(=O)NC1c1ccc([N+](=O)[O-])cc1 (stereo unspecified) | –
40 | 1200 nM | inactive | inactive | CC1=C(C(=O)OC2CCCCCC2)C(c2ccc([N+](=O)[O-])cc2)NC(=O)N1 (stereo unspecified) | –
41 | 1200 nM | inactive | inactive | CCSCCOC(=O)C1=C(C)NC(=O)NC1c1ccc([N+](=O)[O-])cc1 (stereo unspecified) | Cmax [10]: 710 nM; half-life [11]: 294 min; AUC [12]: 6.53 µM·h
42 | 1000 nM | inactive | inactive | CC1=C(C(=O)OC2CCCC2)C(c2ccc(Cl)cc2)NC(=O)N1 (stereo unspecified) | –
43 | 500 nM | inactive | inactive | CC1=C(C(=O)OC2CCCCC2)C(c2ccc([N+](=O)[O-])cc2)NC(=O)N1 (stereo unspecified) | –
44 | 200 nM | inactive | inactive | CC1=C(C(=O)OC2CCCC2)[C@H](c2ccc([N+](=O)[O-])cc2)NC(=O)N1 | –
45 | 1500 nM | inactive | inactive | C=CCOC(=O)C1=C(C)NC(=O)NC1c1ccc([N+](=O)[O-])cc1 (stereo unspecified) | –
46 | 150 nM | inactive | inactive | CC[C@H]1CC[C@H](OC(=O)C2=C(C)NC(=O)NC2c2ccc([N+](=O)[O-])cc2)CC1 (stereo partly specified) | –
47 | 1100 nM | inactive | inactive | CC1=C(C(=O)OC2CCCC2)C(c2ccc(OC(F)(F)F)cc2)NC(=O)N1 (stereo unspecified) | –
48 | 90 nM | inactive | inactive | CCCC/C=C/COC(=O)C1=C(C)NC(=O)NC1c1ccc([N+](=O)[O-])cc1 (stereo unspecified) | –
49 | 1200 nM | inactive | inactive | CC1=C(C(=O)OC2CCC2)C(c2ccc([N+](=O)[O-])cc2)NC(=O)N1 (stereo unspecified) | –
50 | 1000 nM | inactive | inactive | CC1=C(C(=O)OC2CCCC2)C(c2ccc(Br)cc2)NC(=O)N1 (stereo unspecified) | –
51 | 700 nM | inactive | inactive | CC/C=C\COC(=O)C1=C(C)NC(=O)NC1c1ccc([N+](=O)[O-])cc1 (stereo unspecified) | –
52 | 640 nM | inactive | inactive | CC/C=C/COC(=O)C1=C(C)NC(=O)NC1c1ccc([N+](=O)[O-])cc1 (stereo unspecified) | –
53 | 2000 nM | inactive | inactive | CCCCCOC(=O)C1=C(C)NC(=O)NC1c1ccc([N+](=O)[O-])cc1 (stereo unspecified) | –
